UCH37 inh: human UCH37 deubiquitinating enzyme inhibition; hit rate 0.33% among 330,000; Q9Y5K5; purified proteasome/UCH37, Ub-AMC cleavage fluorescence; inhibition, % (concentration not given with the values);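 active = mean inhibition over replicate wells above about 20%, limit read from the data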
Target sequence (Q9Y5K5 whole entry, looked up): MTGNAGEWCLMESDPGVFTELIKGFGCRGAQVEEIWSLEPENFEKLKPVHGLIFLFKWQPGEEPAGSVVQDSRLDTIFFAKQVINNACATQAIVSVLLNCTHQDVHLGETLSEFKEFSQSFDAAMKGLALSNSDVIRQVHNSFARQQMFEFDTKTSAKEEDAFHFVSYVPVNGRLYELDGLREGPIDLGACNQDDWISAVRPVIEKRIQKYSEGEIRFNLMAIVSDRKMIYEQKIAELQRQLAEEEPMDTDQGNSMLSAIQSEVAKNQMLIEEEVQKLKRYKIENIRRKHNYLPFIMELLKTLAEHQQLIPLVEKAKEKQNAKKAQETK
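System: Proteasome-associated human UCH37 deubiquitinase; Input: 0.15 nM proteasome in added enzyme buffer; Also added: Ub-AMC substrate from 1 µM stock; Incubation: 30 min compound-proteasome preincubation then 25 min substrate reaction, room temperature; Detection: fluorescence, ex 355 nm, em 460 nm; Read-out: % inhibition of Ub-AMC cleavage fluorescence; Benchmarks: no-proteasome and no-compound wells.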
UBC13 inh: blocks human UBC13 polyubiquitin chain formation; TR-FRET; inhibition, % at 20 µM; hit rate 0.47% among 330,000; in the data active = inhibition above about 45%, passing the limit was not always enough
Target sequence (P61088 whole entry, looked up): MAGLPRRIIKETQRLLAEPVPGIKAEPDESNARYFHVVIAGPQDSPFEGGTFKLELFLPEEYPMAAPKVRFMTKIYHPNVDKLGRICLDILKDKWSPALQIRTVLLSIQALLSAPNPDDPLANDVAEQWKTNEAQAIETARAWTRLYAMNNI
PREPL inh: inhibits the human prolyl oligopeptidase-like enzyme. Q4J6C6. recombinant PREPL, fluorescence polarization activity-based probe. inhibition, % at 5.96 µM. hit rate 0.68% among 320,000; in the data active = inhibition above about 43%
Apaf-1 inh: inhibitors of human Apaf-1 apoptosome. reconstituted apoptosome caspase-3 activity, DEVD-Rh110 fluorescence. O14727. hit rate 0.71% among 330,000. inhibition, % at 20 µM. AID 489030; active = inhibition of at least 40% at 20 µM
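System: Apoptosome proteins | Medium: Hepes pH 7.5 with detergent and BSA | Also added: Cytochrome c trigger plus (Z-DEVD)2-Rh110 caspase-3 substrate | Incubation: 30 min compound preincubation, 50 min activation, room temperature | Detection: Rhodamine 110 fluorescence at Ex 480/Em 540 nm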
Casp3 UBC13 ctr: inhibits human caspase-3 in UBC13 counter-screen. inhibition, % at 20 µM. hit rate 4% among 1,400. Recombinant caspase-3, Caspase-Glo 3/7 luminescence, 60 min. shares compounds with UBC13 inh;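 active = mean inhibition across replicates above about 26%, limit read from the data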
UBC13 confirm: confirmation of human UBC13 polyubiquitin inhibitors | shares compounds with UBC13 inh | UBC13 polyubiquitination, TR-FRET, biochemical | inhibition, % at 10 µM | hit rate 68% among 1,400; in the data active = inhibition above about 45%
Apaf-1 inh conf: Apaf-1 inhibition, single-dose confirmed; shares compounds with Apaf-1 inh; reconstituted apoptosome, caspase-3 DEVD-Rh110 fluorescence; inhibition, % at 20 µM; hit rate 25% among 1,800;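 active = mean inhibition of at least 40% at 20 µM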
Rh110 quench: Rh110 signal interference in Apaf-1 inhibitor counter-screen; shares compounds with Apaf-1 inh; Rh110 fluorescence interference, quenched caspase reaction; activation (fluorescence interference), % at 20 µM; 1,800 tested, under 10 active;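 active = signal rise of 40% or more at 20 µM, treated as a fluorescence artifact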
Apaf1 inh interf: shows fluorescence interference in the Apaf-1 inhibitor assay format | shares compounds with Apaf-1 inh | fluorescence interference counterscreen, Apaf-1 assay format | IC50, µM | 460 tested, under 10 active | AID 588538; call rule not given here
Large screens that a line does not name were inactive (follow-up assays come after a bar, where shown); ! = repeats disagree. Hits are enriched below; roughly 1.5% of the tested compounds scored in any of these assays.

Cn1ncc(C#N)c1N=CN(Cc1ccccc1)Cc1ccccc1	none (no result: UBC13 inh, PREPL inh, Apaf-1 inh)
CN(C)CCCNC(=S)NCC(c1ccc(Cl)cc1Cl)c1c[nH]c2ccccc12 (stereo not drawn)	UBC13 inh 60, Apaf-1 inh 41 (no result: UCH37 inh) | Casp3 UBC13 ctr inactive | UBC13 confirm 88 | Apaf-1 inh conf inactive | Rh110 quench inactive
CC(=O)[C@@H]1[C@@H](C(=O)c2ccccc2)[C@]2(C(=O)Nc3ccccc32)[C@H]2C=Cc3cc(F)ccc3N12	none
CC(C)C[C@H](NC(=O)c1nc[nH]c1C(=O)N[C@@H](CCCCN)C(=O)OC(C)(C)C)C(=O)OC(C)(C)C	UBC13 inh 53, Apaf-1 inh 43 | Casp3 UBC13 ctr inactive | UBC13 confirm 53 | Apaf-1 inh conf inactive | Rh110 quench inactive
COc1ccc(OCCSc2ccc(S(=O)(=O)N3CCCC3)cn2)cc1	none
COc1ccccc1-c1oc2ccccc2c1C#CC1(N)CCCCC1	UBC13 inh 70, Apaf-1 inh 68 (no result: UCH37 inh) | Casp3 UBC13 ctr inactive | UBC13 confirm 70 | Apaf-1 inh conf inactive | Rh110 quench inactive
Cc1cccc(CC2SC(=NN=Cc3ccco3)N(c3ccccc3)C2=O)c1 (stereo not drawn)	none (no result: UBC13 inh, PREPL inh, Apaf-1 inh)
CSc1ccc2c(c1)C(N1CCN(C)CC1)Cc1ccccc1S2 (stereo not drawn)	UBC13 inh 52!, Apaf-1 inh 48! | Casp3 UBC13 ctr inactive | UBC13 confirm inactive | Apaf-1 inh conf inactive | Rh110 quench inactive
CC[C@@H](C)[C@H](CNC)NC[C@@H](Cc1cccc2ccccc12)NCCc1cccc(C(F)(F)F)c1	UBC13 inh 60, Apaf-1 inh 70 | Casp3 UBC13 ctr inactive | UBC13 confirm 100 | Apaf-1 inh conf 48 | Rh110 quench inactive | Apaf1 inh interf inactive
CN(C)S(=O)(=O)c1cccc(-c2csc(NN=Cc3ccco3)n2)c1	none (no result: UBC13 inh, PREPL inh, Apaf-1 inh)
COc1ccc(OC)c(C=NNC(=O)CNC(=O)c2ccc(S(=O)(=O)N3CCOCC3)cc2)c1	none (no result: UBC13 inh, PREPL inh, Apaf-1 inh)
COc1ccc2nc(C)cc(NN=Cc3ccccc3)c2c1	none (no result: UBC13 inh, PREPL inh, Apaf-1 inh)
CCCCCCNC(=O)N[C@@H](C(=O)NCCC[C@H]1CN2C(=NC[C@@H]2Cc2ccccc2)N1CCc1cccc(OC)c1)C(C)C	UBC13 inh 57, Apaf-1 inh 54 | Casp3 UBC13 ctr inactive | UBC13 confirm 61 | Apaf-1 inh conf inactive | Rh110 quench inactive
O=C(C[C@H]1C/C=C\CC[C@H](Cc2ccc(F)cc2)C(=O)OC[C@H]2CCCN2C1=O)N[C@H](CO)Cc1ccccc1	none
O=C(CSc1nc2ccccc2c(=O)n1-c1ccccc1)NN=C/C=C/c1ccccc1[N+](=O)[O-]	none (no result: UBC13 inh, PREPL inh, Apaf-1 inh)
CC(C)(C)OC(=O)[C@H](Cc1ccccc1)NC(=O)c1nc[nH]c1C(=O)N[C@@H](CCCCN)C(=O)OC(C)(C)C	UBC13 inh 73, Apaf-1 inh 51 | Casp3 UBC13 ctr inactive | UBC13 confirm 76 | Apaf-1 inh conf inactive | Rh110 quench inactive
COc1ccccc1-c1oc2ccccc2c1C#CC1(O)CCCCC1	none
NC1=NC[C@@H](Cc2ccc(O)cc2)N1CCCCC1CCCCC1	UBC13 inh 66, Apaf-1 inh 51 | Casp3 UBC13 ctr inactive | UBC13 confirm inactive | Apaf-1 inh conf inactive | Rh110 quench inactive
CCCCCCOc1ccc(/C(C)=N/NC2=NCCN2)cc1[N+](=O)[O-]	UBC13 inh 94, Apaf-1 inh 54 (no result: UCH37 inh) | Casp3 UBC13 ctr inactive | UBC13 confirm 98 | Apaf-1 inh conf 45 | Rh110 quench inactive | Apaf1 inh interf inactive
CCOC(=O)c1cc(CC)sc1N=Cc1c(O)ccc2ccccc12	none (no result: UBC13 inh, PREPL inh, Apaf-1 inh)
Cc1c(CCOC(=O)c2ccc(Cl)cc2Cl)sc[n+]1CC(=O)c1ccc(Br)cc1	UBC13 inh 67, Apaf-1 inh 71 | Casp3 UBC13 ctr inactive | UBC13 confirm 67 | Apaf-1 inh conf inactive | Rh110 quench inactive
CC(=NNc1cccc([N+](=O)[O-])c1)c1ccccc1O	none (no result: UBC13 inh, PREPL inh, Apaf-1 inh)
COc1ccc2nc(C)cc(N/N=C/c3ccc(F)cc3)c2c1	UBC13 inh 97, Apaf-1 inh 50 (no result: UCH37 inh) | Casp3 UBC13 ctr inactive | UBC13 confirm 113 | Apaf-1 inh conf inactive | Rh110 quench inactive
COc1cc(NC(=O)CSc2nnc(-c3cc(C)on3)o2)cc(OC)c1	none
Cc1c(CCOC(=O)C2C3CC4CC(C3)CC2C4)sc[n+]1CC(=O)c1ccc(Br)cc1 (stereo not drawn)	UBC13 inh 47, Apaf-1 inh 50 | Casp3 UBC13 ctr inactive | UBC13 confirm 75 | Apaf-1 inh conf inactive | Rh110 quench inactive
N#Cc1c(N=CN2CCCC2)oc(-c2ccccc2)c1-c1ccccc1	none (no result: UBC13 inh, PREPL inh, Apaf-1 inh)
c1ccc(CNc2nc(NCc3ccccc3)c3ccccc3n2)cc1	UBC13 inh 75, Apaf-1 inh 66 | Casp3 UBC13 ctr inactive | UBC13 confirm 92 | Apaf-1 inh conf inactive | Rh110 quench inactive
CCN(CC)CCCNc1ccc(-c2nnc(-c3ccc(OCC(C)C)cc3)o2)cn1	UBC13 inh 47, Apaf-1 inh 41 (no result: UCH37 inh) | Casp3 UBC13 ctr inactive | UBC13 confirm 78 | Apaf-1 inh conf inactive | Rh110 quench inactive
CC(=NNc1nc(Cl)c(Cl)cc1Cl)c1ccc(S(=O)(=O)NCc2ccco2)cc1	none (no result: UBC13 inh, PREPL inh, Apaf-1 inh)
CCCCCCOc1ccc(C(C)=NNC2=NCCN2)cc1	none (no result: UBC13 inh, PREPL inh, Apaf-1 inh)
C#CCOCCOCCOCCNc1nc(N2CCN(C(=O)CCCCCCCCCCNC(=O)[C@@H](CCC(=O)O)n3cc(CCCCCN)nn3)CC2)nc(N2CCN(C(=O)CCCCCCCCCCNC(=O)[C@H]([C@@H](C)CC)n3cc(CCCCCN)nn3)CC2)n1	UBC13 inh 114, Apaf-1 inh 61 (no result: UCH37 inh) | Casp3 UBC13 ctr inactive | UBC13 confirm 104 | Apaf-1 inh conf inactive | Rh110 quench inactive
COc1cc(C(=O)Oc2ccccc2C=NNC(=O)c2ccc(Cl)cc2)cc(OC)c1OC	none (no result: UBC13 inh, PREPL inh, Apaf-1 inh)
NC(=NCCCCCCN=C(N)/N=C(\N)Nc1ccc(Cl)cc1)/N=C(\N)Nc1ccc(Cl)cc1	UBC13 inh 111, Apaf-1 inh 79 | Casp3 UBC13 ctr inactive | UBC13 confirm 118 | Apaf-1 inh conf inactive | Rh110 quench inactive
CCC(=O)NN=C(C)CC(=O)Nc1cccc([N+](=O)[O-])c1	none (no result: UBC13 inh, PREPL inh, Apaf-1 inh)
CC(C)(C)NC(=O)CCN(N=Cc1ccccc1O)C1=NS(=O)(=O)c2ccccc21	none (no result: UBC13 inh, PREPL inh, Apaf-1 inh)
CC(C)(C)C1CCC(CN2C(Nc3ccccc3)=NC[C@@H]2Cc2ccccc2)CC1 (stereo partly drawn)	UBC13 inh 72, Apaf-1 inh 75 (no result: UCH37 inh) | Casp3 UBC13 ctr inactive | UBC13 confirm 77 | Apaf-1 inh conf inactive | Rh110 quench inactive

Source: PubChem BioAssay
